Screens from PubChem.
M5 antag – human M5 muscarinic receptor antagonists, primary screen, CHO cells, Fluo-8 calcium fluorescence | 360,000 compounds, 0.59% hits | CHO-hM5 cells, ACh EC80 | inhibition, % at 3 µM | Muscarinic acetylcholine receptor M5 (Homo sapiens), P08912 | AID 624040, 2012;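 active = inhibition above a per-plate cutoff, the mean of that plate's test compounds plus 3 SD, cut at about 27% in these data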;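 also: 0% = acetylcholine EC80 with DMSO and 100% = DMSO without agonist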
M4 ag – human M4 muscarinic receptor agonists, primary screen, CHO-K1 cells, Fluo-8 calcium fluorescence; CHO-K1 hM4/Gqi5; vehicle 0%, full acetylcholine response 100%; activation, % at 3 µM; 360,000 compounds, 0.14% hits;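 active = activation above the run mean over all test wells plus 3 SD, cut at about 32% in these data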;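 also: peak over basal fluorescence ratio per well then scaled between controls; 0% = DMSO wells and 100% = acetylcholine at EC100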
Target sequence (P08173 whole entry, looked up): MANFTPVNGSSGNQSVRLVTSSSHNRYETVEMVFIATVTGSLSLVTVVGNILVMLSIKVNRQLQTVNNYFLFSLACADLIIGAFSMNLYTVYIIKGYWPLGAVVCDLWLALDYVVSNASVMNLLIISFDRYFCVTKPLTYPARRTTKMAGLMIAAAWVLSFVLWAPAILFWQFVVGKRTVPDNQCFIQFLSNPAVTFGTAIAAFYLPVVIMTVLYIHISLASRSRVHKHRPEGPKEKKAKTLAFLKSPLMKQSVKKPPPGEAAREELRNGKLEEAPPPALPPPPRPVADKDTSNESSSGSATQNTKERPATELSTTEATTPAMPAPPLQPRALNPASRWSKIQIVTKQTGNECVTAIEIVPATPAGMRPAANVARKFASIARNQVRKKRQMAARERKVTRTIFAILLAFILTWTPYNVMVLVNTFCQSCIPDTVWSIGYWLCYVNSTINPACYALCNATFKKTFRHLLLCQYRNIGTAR
M5 PAM – human M5 muscarinic receptor positive allosteric modulators, primary screen, CHO-K1 cells, Fluo-8 calcium fluorescence; Muscarinic acetylcholine receptor M5 (Homo sapiens), P08912; 360,000 compounds, 0.3% hits; activation, % at 3 µM; AID 624038, 2012; CHO-K1 hM5, ACh EC20 PAM; 0% = ACh EC20, 100% = ACh EC100;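 active = activation above the run cutoff, the mean activation of all test compounds plus 3 SD, cut at about 18% in these data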
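System: CHO-K1 hM5 cells. Reagent: acetylcholine, EC20 level. Compound dosing: single dose, 3 µM nominal final test concentration. Timing: Post-acetylcholine fluorescence recording 140 s. Detection: Fluo-8 calcium fluorescence. Read-out: % activation, ACh-normalized. Benchmarks: ACh EC20 and EC100 wells. Repeats: singlicate, one well per test compound.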
CHRM4 antagonist – human M4 muscarinic receptor antagonists, primary screen, CHO cells, Fluo-8 calcium fluorescence; Muscarinic acetylcholine receptor M4 (Homo sapiens), P08173; CHO-hM4 cells, ACh EC80; inhibition, % at 3 µM; 360,000 compounds, 0.73% hits;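 active = inhibition above its plate's cutoff, the mean inhibition of sample wells plus 3 SD, cut at about 27% in these data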;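 also: 0% = acetylcholine EC80 with DMSO and 100% = DMSO without agonist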
M5 ag – human M5 muscarinic receptor agonists, primary screen, CHO-K1 cells, Fluo-8 calcium fluorescence; Muscarinic acetylcholine receptor M5 (Homo sapiens), P08912; CHO-K1 hM5 cells; 0% DMSO wells, 100% maximal acetylcholine response; activation, % at 3 µM; 360,000 compounds, 0.19% hits; AID 624037, 2012;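 active = activation above the run's mean over test compounds plus 3 SD, cut at about 23% in these data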;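 also: signal is peak over basal fluorescence ratio across the kinetic read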
CHRM4 PAM – human M4 muscarinic receptor positive allosteric modulators, primary screen, CHO-K1 cells, Fluo-8 calcium fluorescence; AID 624126, 2012; CHO-K1 hM4/Gqi5, ACh EC20; 0% = ACh EC20, 100% = maximal ACh; activation, % at 3 µM; Muscarinic acetylcholine receptor M4 (Homo sapiens), P08173; 360,000 compounds, 0.4% hits;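 active = activation above its plate's cutoff, the mean activation of sample wells plus 3 SD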
Numbers without * were called inactive; ! = not confirmed by another sample. Hits are enriched below; roughly 1.8% of the tested compounds scored in any of these assays.

SMILES | M5 antag | M4 ag | M5 PAM | CHRM4 antagonist | M5 ag | CHRM4 PAM
CC1CC(C)CN(S(=O)(=O)c2ccc3c(c2)CCN3C(=O)C2CC2)C1 (configuration not stated) | 12 | 1 | -3 | 4 | -5 | 3
COc1ccc([C@H]2CC(=O)C=C(c3ccc(OC(F)(F)F)cc3)C2)cc1 | 11 | 0 | -10 | -4 | 0 | 9
CN1C(=O)C2(c3ccccc31)c1c(oc3ccccc3c1=O)C(=O)N2CCCO (configuration not stated) | 7 | 0 | -5 | 5 | 0 | -7
CCOC(=O)N1CCN(C(=O)CSc2nnc(-c3ccccc3OC)o2)CC1 | -5 | 0 | 1 | 10 | 1 | 30*
CC(C)OC(=O)Nc1ccc2c(c1)N(C(=O)N1CCN(C)CC1)c1ccccc1CC2 | 46* | 1 | -29 | 28* | -18 | -14
COC(=O)C1=C(C)NC2=C(C(=O)CC(C)(C)C2)C1c1ccccn1 (configuration not stated) | 1 | 1 | 4 | -9 | -1 | 13
CCN(CC)CCCN(C(=O)c1cccc(C)c1)c1nc(-c2ccc(OC)cc2)cs1 | 16 | 16 | -11 | 35* | -22 | 65*
Cc1ccc(S(=O)(=O)N(C)C)cc1NC(=O)CSc1nncs1 | 4 | 3 | -1 | 2 | 4 | 10
CC(O)Cc1cn([C@@H](CCCCN)C(=O)N2CCNCC2)nn1 (some centres not stated) | 9 | 0 | 6 | -9 | 3 | 1
CN(Cc1ccc(OC(F)F)cc1)C(=O)c1cccc(S(=O)(=O)N2CCN(c3ccccc3)CC2)c1 | 29* | 29 | -45 | 39* | 4 | -13
CCCCCCCC1CC(=O)C=C(C)C1C(=O)OCC (configuration not stated) | 14 | -1 | -4 | -1 | -4 | 12*
CC(NC(=O)C1CCN(c2nnc(N3CCCC3=O)s2)CC1)c1ccccc1 (configuration not stated) | 3 | 0 | -4 | -8 | 0 | -2
O=C(Nc1ccc(Cl)cc1)Nc1nc(-c2ccccc2O)cs1 | 36* | 18 | -31 | 29* | 8 | -23
COc1cccc(-c2csc(N3CCN(C(=O)Nc4ccc(Cl)cc4)CC3)n2)c1 | 28* | 13 | -34 | 20 | -4 | -21
c1cnc2c(C3NCCc4c3[nH]c3ccccc43)cccc2c1 (configuration not stated) | 8 | 3 | -8 | 38* | 2 | -14
CCOC(=O)c1sc(NC(=O)CSc2nc(C)cc(C)n2)c(C#N)c1C | -3 | 1 | -2 | -4 | 2 | 5
COc1ccccc1N1CCN(C(=O)CN(C)S(=O)(=O)c2ccc3c(c2)c(=O)n(C)c(=O)n3C)CC1 | 8 | 6 | -7 | 2 | -4 | -8
O=C(COC(=O)c1cccs1)NCC1CCCO1 (configuration not stated) | 0 | 0 | 2 | 9 | 0 | -2
O=C(O)c1ncsc1-c1ccccc1 | 3 | 0 | 2 | -6 | -1 | 3
CCOC(=O)C1CCCN(C(=O)C2c3ccccc3Oc3ccccc32)C1 (configuration not stated) | 3 | 20 | -8 | 16 | 27* | 3
COC(=O)c1ccc(CN2CCC(CO)(CCOc3ccccc3)CC2)cc1 | 27* | 4 | -29 | 48* | -16 | -16
COc1ccc2sc(-c3ccc(S(C)(=O)=O)cc3)c(C#CCO)c2c1 | 17 | 7 | -16 | 6 | 2 | -2
CCc1nc2c(OCC3COc4ccccc4O3)cccn2c1N(C)C(=O)c1ccccc1F (configuration not stated) | 4 | 9 | -4 | -14 | 0 | -3
O=C(CCc1nnc2n(Cc3ccc(Cl)cc3)c(=O)c3ccccc3n12)NCCN1CCCC1 | 4 | -2 | 0 | 8 | -6 | -9
Cc1ccc(C)c(NC(=O)CN(C)C(=O)Cn2c(=O)oc3ccccc32)c1 | 6 | 1 | -2 | -3 | 2 | -1
SMILES | M5 antag | M4 ag | M5 PAM | CHRM4 antagonist | M5 ag | CHRM4 PAM
Nc1c(C(=O)CSc2n[nH]c(-c3ccccc3)n2)c(=O)[nH]c(=O)n1C1CC1 | -1 | 2 | 2 | 3 | 5 | 23*
COC(=O)C1=CN(Cc2cccs2)C=C(C(=O)OC)C1c1ccc(OC)cc1OC | 27* | -1 | -15 | -3 | -4 | 1
Clc1ccc(-n2c(SC/C=C/c3ccccc3)nnc2-c2cccnc2)cc1 | -3 | 4 | -3 | 12 | 0 | 1
O=C(COC(=O)c1cccnc1)Nc1ccc2c(c1)OCO2 | 1 | 1 | 2 | 2 | -2 | 4
O=C(COC(=O)c1ccc(O)cc1)NCCCc1ccccc1 | 4 | 1 | -4 | -1 | 1 | 2
O=C1CC(c2ccccc2)Sc2ccccc2N1 (configuration not stated) | -6 | 0 | 7 | 2 | 0 | -2
Cc1onc(-c2c(F)cccc2Cl)c1C(=O)Nc1nnc(C(F)(F)F)s1 | 29* | 15 | -12 | 1 | 6 | -3
CSc1nc(N)nc(SCC(=O)Nc2cccc(F)c2)c1C#N | 42* | 22 | -19 | 15 | 7 | -4
Cc1cc(C)c(OCCOCCN2CCCC2)c(C)c1 | 8 | 1 | 2 | -1 | -12 | -17
COc1ccccc1CN1CCC(CNS(=O)(=O)c2cc(-c3cc(C)no3)ccc2OC)CC1 | 2 | 1 | -5 | 32* | -8 | -23
Cc1cc(NC2CCCCC2)nc(NCc2ccccc2)n1 | 30* | 23 | -19 | 26 | 6 | -13
CN1\C(=C/C=C/C=C/C=[N+](C)C)C(C)(C)c2ccccc21 | 9 | 8 | -9 | 21 | 38* | -14
COc1cccc(NC(=O)CN(C)C(=O)CCCc2nc3ccccc3s2)c1 | 6 | 2 | -4 | 5 | -3 | -5
Cc1ccccc1Cn1c(C)c(C(=O)NCc2cccc(Cl)c2)sc1=O | 6 | 6 | -7 | -9 | 1 | -6
O=C(C1CCC(C(=O)N2CCc3ccccc32)CC1)N1CCc2ccccc21 (configuration not stated) | -1 | 0 | -1 | -3 | -4 | -2
CCOC(=O)C1CCCN(C(=S)Nc2cccc(Cl)c2)C1 (configuration not stated) | -2 | 6 | -12 | 7 | 33* | -4
